Calls of active or inactive are those of the source. No cut-off for these calls is given here. Where only a bound is given, the exact number is not on record here.

What is called IC50 is the point on the concentration scale where inhibition reaches its midpoint. A word on the pKa: it is the pH at which an ionisable group is half protonated. Low values mean a group that gives up its proton readily, high ones a group that holds its proton tightly. A word on the Km: it is the substrate concentration at which the rate is half of its maximum.

One series concerns the target T1, Steryl-sulfatase (Homo sapiens, UniProt P08842).
T1 sequence (P08842 whole entry): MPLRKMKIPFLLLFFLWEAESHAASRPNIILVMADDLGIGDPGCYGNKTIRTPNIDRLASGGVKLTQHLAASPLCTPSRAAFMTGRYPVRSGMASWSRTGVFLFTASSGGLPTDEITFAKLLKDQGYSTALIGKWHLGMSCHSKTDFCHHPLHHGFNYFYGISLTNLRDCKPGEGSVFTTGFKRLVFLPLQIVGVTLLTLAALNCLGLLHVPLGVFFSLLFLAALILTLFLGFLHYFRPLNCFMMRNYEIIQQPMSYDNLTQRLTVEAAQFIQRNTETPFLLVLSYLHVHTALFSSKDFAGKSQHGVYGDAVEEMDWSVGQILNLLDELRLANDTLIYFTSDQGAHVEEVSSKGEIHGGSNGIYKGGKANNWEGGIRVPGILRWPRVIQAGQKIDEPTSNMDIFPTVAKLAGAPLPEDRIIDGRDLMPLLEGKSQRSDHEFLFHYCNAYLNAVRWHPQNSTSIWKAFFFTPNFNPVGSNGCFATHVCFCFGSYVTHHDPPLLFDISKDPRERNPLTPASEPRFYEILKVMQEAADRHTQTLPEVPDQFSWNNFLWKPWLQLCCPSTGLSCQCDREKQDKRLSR
Nature of the series: (§1) Inhibition of Estrone sulfatase in human placental microsome. Details: species or system Placenta.

Series [1] in a line: Dissociation constant, pKa of the compound. Type of series: physicochemical.
The next series is filed under the species Gallus gallus. Nature of the series: Acute toxicity in chick embryo after 72 to 96 hrs by hen's fertile egg screening test. Particulars: chicken, in vivo. The class given is organism-based. An outline of the steps: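 Fifteen-day-old fertile hen's egg embryos received compound through the air cell. Deaths were scored 72-96 h after treatment, and an LD50 was derived in mg/kg.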

A further series deals with K562. Nature of the series: Growth inhibition of K562 cells. Type of series: functional, cell-based. To be noted: Homo sapiens.
The test system of the next series is HeLa. Nature of the series: Growth inhibition of HeLa cells. Type of series: functional, cell-based. Particulars: Homo sapiens.
Series [2] addresses T2, Steryl-sulfatase (Homo sapiens) (UniProt P08842).
T2 sequence (whole entry): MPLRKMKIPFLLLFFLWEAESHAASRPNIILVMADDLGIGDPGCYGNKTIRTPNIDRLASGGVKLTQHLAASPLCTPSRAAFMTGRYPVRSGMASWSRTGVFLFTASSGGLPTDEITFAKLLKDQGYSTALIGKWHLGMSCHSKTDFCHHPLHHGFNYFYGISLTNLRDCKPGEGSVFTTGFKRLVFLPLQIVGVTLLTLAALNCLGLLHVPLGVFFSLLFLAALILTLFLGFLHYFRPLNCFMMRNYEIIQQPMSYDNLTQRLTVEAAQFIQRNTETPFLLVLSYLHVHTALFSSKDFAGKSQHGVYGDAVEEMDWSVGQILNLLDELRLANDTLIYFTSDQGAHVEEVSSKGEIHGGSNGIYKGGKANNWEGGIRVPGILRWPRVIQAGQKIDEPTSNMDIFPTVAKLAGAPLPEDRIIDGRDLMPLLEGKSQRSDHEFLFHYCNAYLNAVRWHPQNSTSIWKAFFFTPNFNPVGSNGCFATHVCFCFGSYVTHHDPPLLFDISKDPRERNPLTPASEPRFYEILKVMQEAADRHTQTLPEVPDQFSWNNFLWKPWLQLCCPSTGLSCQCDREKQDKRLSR
The series is described as §1. Particulars: Placenta.

Series [3] addresses Estrone sulfatase (Homo sapiens). Kind of series: Activity of Estrone sulfatase in human placental microsome. Particulars: Placenta.

On to `COc1c(C)ccc(/C=N/NC(=S)NC2CCCCC2)c1C(=O)O`, for which the IC50 against Steryl-sulfatase is over 100 µM.
Same read-out and setting: under `O=C(O)c1ccccc1/C=N/NC(=S)NC1CC1` stands over 100 µM; under `O=C(O)c1ccccc1/C=N/NC(=S)Nc1ccccc1`, over 100 µM.
Take `OB(O)c1ccccc1/C=N/NC(=S)NC1CCCCC1`: the pKa in series [1] is 7.7. The molecule also returned an IC50 on Steryl-sulfatase of over 100 µM.
In series [1], `O=C(O)c1cc(/C=N/NC(=S)NC2CCCCC2)ccc1O` displayed a pKa of 4.2. In the series filed under Gallus gallus, the Activity was over 50 mg/kg. Further, the IC50 in the series on K562 and in the series on HeLa was over 50 µg/mL throughout.
The molecule `Oc1ccccc1/C=N/NC(=S)NC1CCCCC1` displayed a pKa in series [1] of 9.8.
Still for that read-out and setting: under `Cc1ccc(/C=N/NC(=S)NC2CCCCC2)c(C(=O)O)c1O` stands 4.3; under `Oc1cccc(/C=N/NC(=S)NC2CCCCC2)c1`, 10.2.
As for `C/C(=N\NC(=S)NC1CCCCC1)c1ccccc1C(=O)O`, the IC50 against Steryl-sulfatase is over 100 µM.
`O=C(O)c1ccccc1/C=N/NC(=S)NC1CCCCC1` displayed a pKa in series [1] of 6.4.
For the molecule `CCCCNC(=S)N/N=C/c1ccccc1C(=O)O`, in series [2], the outcome was inactive.
Regarding `CCCCNC(=S)N/N=C/c1cccc(C(=O)O)c1`, on Steryl-sulfatase, inhibition was half-maximal at 58 µM (IC50).
`O=C(O)c1cccc(/C=N/NC(=S)NC2CCCCC2)c1O`: in series [1], the pKa came out at 3.8. The Activity in the series listed under Gallus gallus was over 50 mg/kg. For the same molecule, the IC50 in the series with K562 and with HeLa was over 50 µg/mL each time.
In the case of `O=C(O)c1cccc(/C=N/NC(=S)NC2CCCCC2)c1`, the pKa in series [1] was found to be 5.4.
Same read-out and setting: under `S=C(N/N=C/c1cccc(-c2nnn[nH]2)c1)NC1CCCCC1` stands 5.2.
As to `O=C(N/N=C/c1cccc(C(=O)O)c1)NC1CCCCC1`, the IC50 against Steryl-sulfatase was over 100 µM.
On Steryl-sulfatase, `COc1ccc(/C=N/NC(=S)NC2CCCCC2)c(C(=O)O)c1OC` showed an IC50 of over 100 µM.
In the case of `COc1cccc(/C=N/NC(=S)NC2CCCCC2)c1C(=O)O`, the half-inhibitory concentration (IC50) against Steryl-sulfatase was over 100 µM.
In series [1], `O=C(O)c1ccc(O)c(/C=N/NC(=S)NC2CCCCC2)c1` yielded a pKa of 5.8. Also, the Activity in the series listed under Gallus gallus is over 100 mg/kg. In addition, the IC50 in the series on K562 and with HeLa was over 50 µg/mL throughout.
Regarding `CCCCCCNC(=S)N/N=C/c1ccccc1C(=O)O`, the outcome in series [2] was inactive.
As for `CCCCCCNC(=S)N/N=C/c1cccc(C(=O)O)c1`, it took 12 µM to reach half-maximal inhibition at Steryl-sulfatase (IC50).
In turn, `COc1c2c(c(O)c3c1C(=O)c1c(cc(O)c(C)c1O)C3=O)-c1c(cc(/C=N/NC(=S)NC3CCCCC3)c(C(=O)O)c1O)CC2` [MHL CYCLOHEXYLTHIOSEMICARBAZONE] had an Activity in the series filed under Gallus gallus of over 50 mg/kg. Also, the IC50 in the series on K562 and in the series on HeLa was over 50 µg/mL throughout.

B1: Steryl-sulfatase (Homo sapiens), P08842 (protein)
chain: MPLRKMKIPFLLLFFLWEAESHAASRPNIILVMADDLGIGDPGCYGNKTIRTPNIDRLASGGVKLTQHLAASPLCTPSRAAFMTGRYPVRSGMASWSRTGVFLFTASSGGLPTDEITFAKLLKDQGYSTALIGKWHLGMSCHSKTDFCHHPLHHGFNYFYGISLTNLRDCKPGEGSVFTTGFKRLVFLPLQIVGVTLLTLAALNCLGLLHVPLGVFFSLLFLAALILTLFLGFLHYFRPLNCFMMRNYEIIQQPMSYDNLTQRLTVEAAQFIQRNTETPFLLVLSYLHVHTALFSSKDFAGKSQHGVYGDAVEEMDWSVGQILNLLDELRLANDTLIYFTSDQGAHVEEVSSKGEIHGGSNGIYKGGKANNWEGGIRVPGILRWPRVIQAGQKIDEPTSNMDIFPTVAKLAGAPLPEDRIIDGRDLMPLLEGKSQRSDHEFLFHYCNAYLNAVRWHPQNSTSIWKAFFFTPNFNPVGSNGCFATHVCFCFGSYVTHHDPPLLFDISKDPRERNPLTPASEPRFYEILKVMQEAADRHTQTLPEVPDQFSWNNFLWKPWLQLCCPSTGLSCQCDREKQDKRLSR
On to B1, for which, in series [3], the Km was 27 µM.
